From ChEMBL document CHEMBL1134075, “Synthesis and hydrolytic stability studies of albendazole carrier prodrugs” (Bioorg Med Chem Lett, 2001)

What was measured:
[1] = Partition coefficient (logP); assay type: physicochemical; settings: octanol/water
In short: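 Determined by RP-HPLC. log K = log[(tr − t0)/t0], with t0 the elution time of methanol. log K0 at 0% methanol was obtained by linear regression of log K versus percent methanol, using standards.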

[2] = Half life of the in human plasma; assay type: ADME, cell-free
In short: (§1)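 Incubation at 37 °C in 80% human plasma, initial 4×10^-4 M (1% methanol). Plasma samples withdrawn at various times were extracted on a C18 cartridge, and appearance of albendazole was followed by HPLC. First-order k_obs came from the slope of log % formed albendazole versus time, and t1/2 = 0.693/k_obs. Mean ± SD.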

[3] = First order rate constant, k was determined in human plasma; assay type: ADME, cell-free; in short: as §1
[4] = First order rate constant, k was determined in pig liver Esterase; assay type: ADME, tissue-based, Sus scrofa
In short: (§2)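 Pig liver esterase used in place of plasma, at 37 °C with initial 4×10^-4 M (1% methanol). Samples were C18-extracted over time and albendazole formation was tracked by HPLC. k_obs was taken from the slope of log % formed albendazole versus time, and t1/2 = 0.693/k_obs. Mean ± SD.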

[5] = Half life of the in pig liver Esterase; assay type: ADME, Sus scrofa; in short: as §2
[6] = Half life of the at pH 5.0; assay type: ADME
In short: (§3)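 Buffer hydrolysis at 37 °C in HCl, acetate, phosphate or borate buffers. Methanolic stock was added to preheated buffer in screw-capped tubes, giving about 4×10^-4 M final (1% methanol). Samples were taken at intervals and chromatographed immediately by HPLC. First-order k_obs came from the slope of log % formed albendazole versus time, and t1/2 = 0.693/k_obs.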

[7] = Half life of the at pH 7.4; assay type: ADME; in short: as §3
[8] = First order rate constant, k was determined at pH 1; assay type: ADME; in short: as §3
[9] = First order rate constant, k was determined at pH 2; assay type: ADME; in short: as §3
[10] = First order rate constant, k was determined at pH 3; assay type: ADME; in short: as §3
[11] = First order rate constant, k was determined at pH 4; assay type: ADME; in short: as §3
[12] = First order rate constant, k was determined at pH 5; assay type: ADME; in short: as §3
[13] = First order rate constant, k was determined at pH 5.0; assay type: ADME; in short: as §3
[14] = First order rate constant, k was determined at pH 6; assay type: ADME; in short: as §3
[15] = First order rate constant, k was determined at pH 8; assay type: ADME; in short: as §3
[16] = First order rate constant, k was determined at pH 9; assay type: ADME; in short: as §3
[17] = First order rate constant, k was determined at pH 7.4; assay type: ADME; in short: as §3

Structure (SMILES)	logP [1]	half-life [2] [min]	k [3]	k [4]	half-life [5] [min]	half-life [6] [min]	half-life [7] [min]	k [13]	also measured
CCCSc1ccc2nc(NC(=O)OC)[nH]c2c1 [ALBENDAZOLE]	3.07	–	–	–	–	–	–	–	–
CCCSc1ccc2nc(NC(=O)OC)n(C(=O)OCC)c2c1	3.19	7.19	96.33 10e-3 min-1	99.14 10e-3 min-1	6.99	165	120	4.21 10e-3 min-1	k [17]: 5.78 10e-3 min-1
CCCSc1ccc2c(c1)nc(NC(=O)OC)n2C(=O)CCC	3.92	–	–	–	–	–	–	–	–
CCCSc1ccc2c(c1)nc(NC(=O)OC)n2C(=O)CC	3.17	–	–	–	–	–	–	–	–

Now from value to compound, other results behind:

logP [1]	half-life [2] [min]	k [3]	k [4]	half-life [5] [min]	half-life [6] [min]	half-life [7] [min]	k [13]	Structure (SMILES)	also measured
2.82	–	–	–	–	–	–	–	CCCSc1ccc2c(c1)nc(NC(=O)OC)n2C(C)=O	–
2.91	55.8	12.43 10e-3 min-1	15.29 10e-3 min-1	45.3	230	123	3.01 10e-3 min-1	CCCSc1ccc2c(c1)nc(NC(=O)OC)n2COC(=O)c1ccc(N)cc1.Cl	k [8]: 0.3203 min⁻¹; k [9]: 0.2826 min⁻¹; k [10]: 0.0323 min⁻¹; k [11]: 0.0087 min⁻¹; k [12]: 0.003 min⁻¹; k [14]: 0.0036 min⁻¹; k [15]: 1.8066 min⁻¹; k [16]: 8 min⁻¹
3.92	8.32	83.29 10e-3 min-1	100.14 10e-3 min-1	6.92	316	121	2.19 10e-3 min-1	CCCSc1ccc2c(c1)nc(NC(=O)OC)n2C(=O)OCC	k [17]: 5.73 10e-3 min-1
